Experimental data from ChEMBL document CHEMBL3272063, “Potential antitumor agents. 13. 4-Methyl-5-amino-1-formylisoquinoline thiosemicarbazone” (J Med Chem, 1976).
Activity calls are given as the source filed them. The rule behind the calls is not given here.

Experiments:
[1] = Antitumor activity against mouse S180A cells allografted in CD-1 mouse assessed as dose required for maximum increase in mouse survival administered qd for 6 days; type: functional
Mus musculus = experiment: Toxicity in CD-1 mouse allografted with mouse S180A cells assessed as change in body weight at maximum effective dose administered qd for 6 days (reference value: 18.2%); type: organism-based; conditions: 144 h
[2] = Antitumor activity against mouse S180A cells allografted in CD-1 mouse assessed as average survival at maximum effective dose administered qd for 6 days (reference value: 12.6 +/- 0.6 days); type: functional
[3] = Antitumor activity against mouse S180A cells allografted in CD-1 mouse assessed as average survival at maximum effective dose administered qd for 6 days relative to control; type: functional
Rattus norvegicus [4] = species on record: Rattus norvegicus; experiment: Inhibition of ribonucleoside-diphosphate reductase in rat hepatoma cells relative to 5-hydroxy-2-formylpyridine thiosemicarbazone; type: cell-based
Rattus norvegicus [5] = species on record: Rattus norvegicus; experiment: Inhibition of ribonucleoside-diphosphate reductase in rat hepatoma cells relative to 4-(m-amino)phenyl-2-formylpyridine thiosemicarbazone; type: cell-based
S180A = experiment: Antitumor activity against mouse S180A cells allografted in CD-1 mouse assessed as increase in mouse survival administered qd for 6 days; type: functional, cell-based
How it was run: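 Adult female CD-1 mice given Sarcoma 180 ascites cells taken from a donor mouse carrying a 7-day tumor. Drug dosed once daily for six consecutive days, starting 24 h after implantation, across 5-100 mg/kg/day. Read-out is average survival time, with mice alive at 50 days counted as 50-day survivors. %T/C = treated/control × 100. Value reported at the maximum effective daily dose.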

SMILES | Activity [1] [mg/kg] | Activity (Mus musculus) [%] | Survival [2] [days] | T/C [3] [%] | fold change (FC) (Rattus norvegicus [4]) | fold change (FC) (Rattus norvegicus [5]) | Activity (S180A)
Cc1cnc(/C=N/NC(N)=S)c2cccc(N)c12 | 10 | -4.8 | 38.2 | 303 | 60 | 2 | –
NC(=S)N/N=C/c1nccc2c(N)cccc12 | 40 | -8.5 | 37.3 | 296 | – | – | –
N/C(S)=N/N=C/c1ccc(O)cn1 | 60 | -3.3 | 30.4 | 241 | – | – | –
NC(=S)N/N=C/c1nccc2ccccc12 | 40 | -5.1 | 39.2 | 311 | – | – | –
Cc1cnc(/C=N/NC(N)=S)c2cccc([N+](=O)[O-])c12 | – | – | – | – | – | – | inactive
